# HKDC1 inh: blocks human hexokinase HKDC1 activity; Q2TB90; recombinant HKDC1, G6PDH/diaphorase resazurin coupled fluorescence; inhibition, % at 20 µM; 340,000 compounds, 0.16% hits; AID 493160;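 active means inhibition above about 35% when tested at 20 µM, limit read from the data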;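 further: plate controls were DMSO wells with enzyme for no effect and DMSO wells lacking enzyme for full effect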
#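 Assay system: in-house recombinant HK5 (HKDC1) enzyme. Input: HKDC1 at 5 µg/mL. Medium: Tris pH 8.0 buffer with MgCl2, Tween-20, BSA, BME. Dosing: single 20 µM dose. Schedule: 90 min reaction incubation at room temperature, dark. Signal: resazurin-to-resorufin fluorescence via G6PDH and diaphorase coupling, 525/613 nm. Controls: DMSO-enzyme wells negative, buffer-substituted wells positive.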
# EP2 antag: inhibitors of human EP2 prostaglandin E2 receptor. inhibition, % at 25 µM. P43116. 260,000 compounds, 0.52% hits. C6 glioma cells expressing human EP2, cAMP TR-FRET; cells stimulated with saturating PGE2;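 active means percent inhibition above 40 after rounding to a whole number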;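 further: rat C6 glioma host cells with rolipram phosphodiesterase inhibitor present; the protocol text gives 20 µM as final concentration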
# Target sequence (P43116 whole entry, looked up): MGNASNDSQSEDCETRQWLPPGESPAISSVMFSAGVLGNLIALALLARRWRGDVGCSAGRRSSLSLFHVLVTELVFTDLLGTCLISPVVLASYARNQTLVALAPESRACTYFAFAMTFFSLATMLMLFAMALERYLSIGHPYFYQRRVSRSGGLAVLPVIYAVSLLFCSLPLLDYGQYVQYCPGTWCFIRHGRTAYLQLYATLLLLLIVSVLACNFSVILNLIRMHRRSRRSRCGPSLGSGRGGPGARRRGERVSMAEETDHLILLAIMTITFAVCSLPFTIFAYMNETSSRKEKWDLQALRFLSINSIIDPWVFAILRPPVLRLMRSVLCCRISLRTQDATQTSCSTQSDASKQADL
# PHOSPHO1 block: blocks human PHOSPHO1 phosphatase activity | recombinant PHOSPHO1, absorbance phosphatase assay | inhibition, % at 13.3 µM | 290,000 compounds, 1.1% hits; in the data active means inhibition above about 60%
# Target sequence (Q8TCT1 whole entry, looked up): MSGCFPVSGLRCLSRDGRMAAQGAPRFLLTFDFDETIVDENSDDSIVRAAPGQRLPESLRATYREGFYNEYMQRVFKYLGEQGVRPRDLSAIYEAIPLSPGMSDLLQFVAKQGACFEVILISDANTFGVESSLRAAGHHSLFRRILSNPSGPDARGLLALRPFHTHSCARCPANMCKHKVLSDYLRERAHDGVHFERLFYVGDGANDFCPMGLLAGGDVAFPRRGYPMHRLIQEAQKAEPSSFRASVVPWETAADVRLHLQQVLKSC
# EP2 modulator: EP2 receptor (human) modulation; P43116; EP2-expressing cells, cAMP HTRF FRET, PGE2 co-stimulation; induction, % at 25 µM; 260,000 compounds, 0.83% hits; AID 940;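 active means compounds whose cAMP rise, as percent of the full-agonist control response, exceeds 60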;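 further: rat C6 glioma line stably carrying human EP2 under a CMV promoter; the protocol text gives 20 µM as final concentration; 100% = response of wells given 1 µM PGE2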
# PfGluPho inh: PfG6PD (Plasmodium falciparum) enzyme inhibition; 350,000 compounds, 0.78% hits; PfGluPho enzyme, NADPH resazurin-diaphorase fluorescence; AID 504690; inhibition, % at 20 µM;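 active means inhibition reaching at least a set limit at 20 µM in the primary screen, cut at about 59% in these data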;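 further: 0% = DMSO wells with substrate and 100% = DMSO wells lacking glucose-6-phosphate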
# Tb hexokinase: T. brucei hexokinase 1 inhibition | 220,000 compounds, 0.11% hits | inhibition, % at 10 µM | AID 1430 | recombinant TbHK1, G6PDH-coupled NADH A340;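 active means inhibition of 50% or more in the single-dose primary screen; inactive means inhibition below 50%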
# EP2 confirm: EP2 receptor cAMP induction, counter-screens negative. calls only at 20 µM (by protocol). C6 glioma EP2 cells, cAMP HTRF induction; plus low (about EC15) PGE2 agonist. shares compounds with EP2 modulator. 1,300 compounds, 47% hits. AID 1080;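 active means cAMP induction above 50% in the main assay while under 30% in all four parallel counter assays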;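 further: rat C6 glioma cells stably expressing human EP2 receptor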
# The depositor's hits bear a star; i = inactive; / = no result shown; + = active, no number; ! = a repeat was not active. The list is not random: actives were taken first. Their share in the collection is about 2.5%.
SMILES,HKDC1 inh,EP2 antag,PHOSPHO1 block,EP2 modulator,PfGluPho inh,Tb hexokinase,EP2 confirm
CC(=O)Nc1ccc(C2=NN(c3ccccc3)C(c3cccs3)C2)cc1 (stereo not given),-2,11,17,76*,-2,-3,i
CN(c1ccccc1)S(=O)(=O)c1ccc(C(=O)NCc2ccccn2)cc1,-4,10,12,-5,4,2,/
CC1CCc2c(sc(N)c2C(=O)OC(C)C)C1 (stereo not given),2,12,18,68*,1,8,i
Cc1cccnc1N(C(=O)Nc1ccccc1)C1=NCC(C)(C)S1,-1,9,11,86*,1,0,+
CCN(CC)C(=O)CN(c1cc2c(cc1OC)oc1ccccc12)S(=O)(=O)c1ccc(C)cc1,-4,5,-31,91*,-1,-15,i
CC1CCCN(c2nc3c(c(=O)[nH]2)CCN(Cc2cccn2Cc2ccccc2F)C3)C1 (stereo not given),/,/,/,3,/,/,/
COc1ccc(C(=O)Nc2cc(C)nn2-c2nc3ccccc3[nH]2)c(OC)c1,-9,7,32,70*,5,-3,+
Oc1ccc(/C=N/Nc2nccnc2Cl)c(O)c1,-5,8,1,-41,-24,-25,/
O=[N+]([O-])c1ccc(Cl)c2c1C1C=CCC1C(c1ccccn1)N2 (stereo not given),9,11,8,75*,43,-12,+
CCOc1ccc(OCC)c(NC(=O)CSc2nnc3c(n2)[nH]c2ccccc23)c1,/,18,/,-33,/,/,/
O=C(CSCc1cccc(Cl)c1)Nc1ccccc1-c1ccccc1,-3,9,-6,67*,18,39,+
O=C(CSCc1nc2scc(-c3cccs3)c2c(=O)[nH]1)Nc1ccccn1,2,/,18,/,-2,/,/
COc1cc2c(cc1OC)CN(c1ccc(-c3ccccc3OC)nn1)CC2,15,4,-34,65*!,9,-7,i
COC(=O)CSc1nc(-c2ccccc2)nc2ccccc12,-6,3,-30,68*,-4,-1,+
O=C(O)c1ccc(-c2ccccc2C(F)(F)F)o1,0,14,-12,83*,1,0,+
Cc1ccsc1CN1CCc2nc(N3CCC(C)CC3)[nH]c(=O)c2C1,/,6,/,-72,/,/,/
O=C(O)CCCCCCCCCCCc1ccccc1,7,10,16,78*,-37,37,+
Cc1ccc(-n2c(=S)[nH]c3sc4c(c3c2=O)CCc2ccccc2-4)cc1,2,17,-14,32,10,-14,/
O=C(Nc1nnc(S(=O)(=O)N2CCOCC2)s1)c1cccc(F)c1,-6,/,-19,/,51,/,/
CN(Cc1cccs1)c1nc(-c2cccnc2)nc2ccccc12,-1,4,-6,74*,-8,-4,+
COc1ccc(OC)c(C2=Nn3c(nnc3C3CCCCC3)SC2)c1,0,8,-2,42,-6,-5,/
Cc1cccc(N=N/C(=C\O)C(=O)c2ccc(Br)cc2)c1,3,6,36,97*,10,-4,+
O=c1c2ccccc2n(Cc2ccc(Cl)cc2)c(=O)n1Cc1ccco1,-8,4,-35,51,2,-1,+
Cc1ccc(-c2nc3ccccc3c(=O)n2O)cc1,-2,/,/,/,-17,/,/
COC(=O)c1cccc(NC(=O)CSc2nnc3c4c5c(sc4nc(C4CC4)n23)CCCC5)c1,/,14,/,-62,/,/,/
SMILES,HKDC1 inh,EP2 antag,PHOSPHO1 block,EP2 modulator,PfGluPho inh,Tb hexokinase,EP2 confirm
Cc1ccc2[nH]c(=O)c(CN(CCO)S(=O)(=O)c3ccc(Cl)cc3)cc2c1,/,17,/,-41,/,/,/
Cc1ccc(S(=O)(=O)N(Cc2cc3cccc(C)c3[nH]c2=O)C2CCCC2)cc1,/,12,/,5,/,/,/
Cc1ccsc1-c1n[nH]c(=S)n1C1CCCCC1,-2,6,0,63*,51,-2,i
COc1cccc(C2=NNC(=NCc3ccccc3)SC2)c1,-14,9,-33,-31,19,-8,/
CCOc1ccc2nc(-c3ccccc3)nc(SCC(=O)OC)c2c1,-2,/,18,/,-4,/,/
COc1ccc2c(C)cc(SCC(=O)Nc3ncc(Cl)cc3Cl)nc2c1,-5,14,-24,68*,13,28,i
COC(=O)c1sccc1NC(=O)c1cccc(OC)c1,3,14,-2,67*,6,-11,i
O=C(Nc1ccccc1Cl)N1CCSc2ccccc21,2,9,20,77*,12,7,+
O=C(Nc1ccc(NC(=O)C2CC2)cn1)c1cccc(Cl)c1,/,21,/,-57,/,/,/
CCCCNc1nc(-c2ccccc2)c(C(=O)OCC)cc1C#N,7,6,32,65*,4,-3,+
CC(=O)N1c2ccccc2C(C)(c2ccccc2)CC1(C)C (stereo not given),5,8,3,78*,1,39,+
Cc1cc(C)nc(SCc2nnc(SCC#N)n2-c2cccc(Cl)c2)n1,17,-4,-14,51,-3,7,i
Cc1cccc(/N=C/c2c(O)ccc3oc4c(c23)CCCC4)n1,3,7,-5,73*,17,-3,+
Cn1nc(C(F)(F)F)c(/C=N/OC(=O)c2ccccc2)c1Sc1ccc(Cl)cc1,10,14,10,70*,-31,1,i
O=C(/C(=C/O)N=Nc1ccccc1Cl)c1ccccc1,1,5,24,69*,23,-4,+
CC1CCN(c2nc3c(c(=O)[nH]c(=O)n3C)n2CC(C)CSc2nnnn2-c2ccccc2)CC1 (stereo not given),-1,10,-27,68*,6,-7,i
O=C(NCCc1nc(-c2cccnc2)n[nH]1)c1cccc2cccnc12,/,/,/,-32,/,/,/
CC[n+]1ccccc1/C=C1\Sc2ccc(C)cc2N1C,-3,/,/,/,-2,/,/
Cc1ccc(Cn2c(=O)n(Cc3ccco3)c(=O)c3ccccc32)cc1,6,8,18,68*,-17,-3,+
COc1ccc(-c2ncc(CNC3(c4ccccc4F)CCCC3)cn2)cc1,/,4,/,-101,/,/,/
COc1ccc(N=N/C(=C\O)C(=O)c2cccs2)cc1,1,1,3,67*,26,-3,i
Cc1cc2cc(C)c3nnc(SCC(=O)NCc4ccc5c(c4)OCO5)n3c2cc1C,31,13,-1,-11,-3,-6,/
O=C(c1ccccc1)c1nccc2ccccc12,8,6,-4,15,3,25,/

# Assay outcomes as filed in PubChem.
